Assay [1] has as its system HMC1. Nature of the assay: Inhibition of FCepsilonRI expression in human HMC1 cells at 30 uM after 72 hrs by flow cytometric analysis. Conditions: for inhibition (INH): in the assay text read “30 ug/mL” for “30 uM”. In kind it is functional. A digest of the protocol: (§1)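 HMC-1 human mast cells exposed to test sample for 72 h, then harvested and stained with anti-FcεRI α-chain antibody plus FITC-labelled secondary antibody; surface FcεRI read as FITC fluorescence by flow cytometry. Mean ± SD of triplicate experiments.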
For orientation: A flow cytometer gives signals particle by particle.

In assay [2] the test system is HMC1. Nature of the assay: Inhibition of FCepsilonRI expression in human HMC1 cells at 30 to 100 uM after 72 hrs by flow cytometric analysis. It counts as functional, cell-based. The essentials: as §1
The test system of assay [3] is HMC1. Nature of the assay: Inhibition of FCepsilonRIgamma subunit mRNA expression in human HMC1 cells at 50 to 100 uM after 36 hrs by RT-PCR analysis. It counts as functional, cell-based. The essentials: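 After 36 h culture of HMC-1 cells with compound, total RNA extracted; mRNA of each FcεRI subunit measured by RT-PCR with ethidium bromide staining of products, normalized to g3pdh and compared with vehicle. Mean ± SD, triplicate experiments.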

Assay [4] deals with HMC1. Nature of the assay: Inhibition of FCepsilonRIbeta subunit mRNA expression in human HMC1 cells at 50 to 100 uM after 36 hrs by RT-PCR analysis.

The source made the active and inactive calls. The rule behind the calls is not given here.

Take `COc1cc2ccc(=O)oc2c(OC)c1OCC(O)C(C)(C)O` (single isomer, unassigned; enantiomer 1): in assay [1], the “inhibition (INH)” value stood at 45.1%. `COc1cc2ccc(=O)oc2c(O)c1OCC(O)C(C)(C)O` (stereo unspecified): in assay [2], the inhibition entry is “inactive”.

As to `COc1cc2ccc(=O)oc2c(OC)c1OCC(O)C(C)(C)O` (racemic) [listing 1 of 2 here], in assay [1], the “inhibition (INH)” value is reported as 49%. For the compound `COc1c(OCC(O)C(C)(C)O)c(O)cc2ccc(=O)oc12` (racemic), in assay [2], the inhibition entry is “inactive”. Still for that read-out and setting: for `COc1cc2ccc(=O)oc2c(OC)c1OCCC(C)(C)O` the value was “Active”. Compound `COc1cc2ccc(=O)oc2c(OC)c1OCC(O)C(C)(C)O` (stereo in doubt) registered an inhibition at 30 µM in assay [1] (Homo sapiens, HMC1, 72 h) of 44.3%.

Regarding `COc1cc2ccc(=O)oc2c(OC)c1OCCC(C)C`, the inhibition result in assay [2] was “Active”. Regarding `COc1cc2ccc(=O)oc2c(OC)c1OCC(O)C(C)(C)O` (racemic) [listing 2 of 2 here], the inhibition result in assay [3] was “inactive”. Further, the inhibition result in assay [4] was “Active”.

On to `COc1cc2ccc(=O)oc2c(OC)c1OCC1OC1(C)C` (stereo unspecified), for which the inhibition entry in assay [2] was “Active”. Same read-out and setting: with `COc1cc2ccc(=O)oc2c(OC)c1OCC(O)C(C)C` (stereo unspecified) the entry was “Active”.

As usually defined, the inhibition is the drop in the measured response relative to a control, in per cent.

Values taken from ChEMBL document CHEMBL4265924, “Inhibitor for FcεRI expression on mast cell from Verbasucum thapsus L” (2018).
